This data set concerns MS2 coat protein. The experiment in a line: apparent Kd, MS2 coat protein; higher = weaker binding; RNA-MaP array; FMN 200 µM where present. The essentials:
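Designs were transcribed by stalled E. coli RNA polymerase on Illumina sequencing-chip clusters. They were titrated with SNAP-549-labelled MS2 coat protein from 0.7 or 1.5 nM, doubling to 3 µM, without and then with constant ligand. Buffer: 100 mM Tris-HCl pH 7.5, 80 mM KCl, 4 mM MgCl2, BSA, DTT, yeast tRNA, Tween-20. Green signal was normalised to red-channel RNA signal and control-cluster median Fmax. Apparent Kd is the median of filtered per-cluster binding-curve fits.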

The mark [1] stands for this setting: designed as: OFF switch for flavin mononucleotide, no ligand.
[2] abbreviates: ligand present: flavin mononucleotide, designed as: OFF switch for flavin mononucleotide.
[3] abbreviates: designed as: ON switch for flavin mononucleotide, no ligand.
[4] abbreviates: ligand present: flavin mononucleotide, designed as: ON switch for flavin mononucleotide.

As usually defined, the apparent Kd is the concentration giving half-maximal binding under the conditions of the assay.

With “UUAUACGUUGAGGAUAUGUCAUUUAGUAUAGUUACAGAAGGCGAUACAUGAGGAUCACCCAUGUUUAUGGGCAU”, the “apparent Kd” value is, setting by setting: under setting [1], 239 nM; under setting [2], 164 nM.
With “ACCACAGACCAGAAGGGUGAUCGGCCAUGAUACACAGGAUAUGGUCACAUGAGGAUCACCCAUGUAUGGGUUGUGUGACCCAGC”, the “apparent Kd” value runs as follows: under setting [3], 70 nM; under setting [4], 91.7 nM.
Regarding “CAUGUCCUCACAGGAUAUGCACCACUUUGUGGUGCAGAAGGGUGGAAACAUGAGGAUCACCCAUGUGGACAUGAUAUAUUUAAG”, the “apparent Kd” value under setting [3] came to 142 nM and the “apparent Kd” value under setting [4] turned out to be 24.8 nM.
As for “GUCUGAUUGUAGAAGGUACUUAAUACUCAUGUAACAUGAGGAUCACCCAUGUAUCAUCAAUAUUGUAAGGAUAUACAAAUCUCA”, the “apparent Kd” value runs as follows: under setting [3], 150 nM; under setting [4], 28.4 nM.
“AUCAUGUAAGGAUAUCUGACAUGUGACGAAAGUCACUGUUCAGAGAAGGUACAUGAGGAUCACCCAUGUAGAAC”: the “apparent Kd” value came out at 72.2 nM under setting [1] and 133 nM under setting [2].
For “UUAGCAUACCGAGGAUAUUCAUAUAAUAAAUAAACAUGAGGAUCACCCAUGUGGCGAAAGCCUAGGGAGAAGGCGGAAUGCUAG”, the “apparent Kd” value was 171 nM under setting [3] and 27.2 nM under setting [4].
Turning to “ACGACUAGAGGAUAUACAUGAGGAUCACCCAUGUAACUGUCAGGUGACUGACGGAGAUGUAGAAGGCUAGUCGA”, the “apparent Kd” value runs as follows: under setting [1], 15.7 nM; under setting [2], 42.8 nM.
For the sequence “UCGGGCAACCGAAAUAGGACGGCUGAGGAUAUGACAUGAGGAUCACCCAUGUACAGGGCCACAGGUCAGAAGGCAGCCUUUUGG”, the “apparent Kd” value under setting [1] amounted to 161 nM and the “apparent Kd” value under setting [2] amounted to 36.5 nM.
Turning to “CGAUAUAUGAAGGGCGAACGCGCACAUGAGGAUCACCCAUGUAGAAGGCGAUCCGCAACGCGGAUCGAGGAUAUAUAGUAUACG”, the “apparent Kd” value runs as follows: under setting [1], 32.7 nM; under setting [2], 34 nM.
On to “UUUAUGUCAGGAUAUACAUGAGGAUCACCCAUGUAUAUCUUAAAAUAUACAUGGGUAUGUAGAAGGGACCUCCU”, for which the “apparent Kd” value by setting is: under setting [1], 86.5 nM; under setting [2], 77.1 nM.
Regarding “UGGUACUAGGGAGGAUAUGGGAAGAUACAUGAGGAUCACCCAUGUUUAAGAAUGCCGAGUGGCAACUAGAAGGCCCUAGUACCU”, the “apparent Kd” value was determined as 478 nM under setting [3] and 20.5 nM under setting [4].
In the case of “UUCCUCGAAGGAUAUUCGACUAGGUACAUGAGGAUCACCCAUGUCAUGAGCCCAAUAGGCGAAGAAGGUCGAGUGU”, the “apparent Kd” value was found to be 23.5 nM under setting [1] and 34.6 nM under setting [2].
As to “GUAAGUACGAGAGGAUAUUGACAUGAGGAUCACCCAUGUAUUUGGGAGUGUUCACUGAAUUCUUACGAGAAGGCUCGUACAUAC”, the “apparent Kd” value was found to be 218 nM under setting [1] and 242 nM under setting [2].
Take “CGCAACAUACAGAAGGAGUAAAUUAGAAGUGUACUAGGAUAUGUAAACAUGAGGAUCACCCAUGUCGAAUGUGUUAUAGUUGCG”: the “apparent Kd” value was found to be 8.24 nM under setting [1] and 8.53 nM under setting [2].
As for “AAAUUUUGUCAAGGAUAUGUAUAAAAGAGAAGAAAACAUGAGGAUCACCCAUGUAUAUGGUGGGAACAGAAGGUGAAUAAGUAA”, the “apparent Kd” value under setting [1] was 164 nM and the “apparent Kd” value under setting [2] is 154 nM.
As to “CGCAGACAUUGGACCUGGUAACAUGAGGAUCACCCAUGUAUCAGAAGGUACUUAUAGAGAUUAAGUAAGGAUAUGAAGUUUGUG”, the “apparent Kd” value under setting [3] was 5.34 nM and the “apparent Kd” value under setting [4] came to 6.55 nM.
“UUGCCCGCCGGAGGAUAUCUACUCUGUGGUGCACUGCGUUUGCAAUACAUGAGGAUCACCCAUGUAGAGAAGGCCGAGGGCACA”: the “apparent Kd” value reads like this: under setting [1], 318 nM; under setting [2], 48.3 nM.
On to “AGCCUACAUGAGGAUCACCCAUGUCAGGAUAUCUCGCGACGUGUCGGGAACACGUUGCAGAGAAGGGACUCGGG”, for which the “apparent Kd” value by setting is: under setting [1], 56.4 nM; under setting [2], 69.4 nM.
In the case of “AGGAUUGUGCUAGGAUAUCCAGGUUUGCAGCGAGGAGAAGGAGCACAUGAGGAUCACCCAUGUUCUCAAAGGCCACGGCAAUAU”, the “apparent Kd” value runs as follows: under setting [1], 6.98 nM; under setting [2], 13.4 nM.
Regarding “CGAUAUAUGAAGGGCUAAUGCCCACAUGAGGAUCACCCAUGUAGAAGGCGAUCCGCAACGCGGAUCGAGGAUAUAUAGUAUACA”, the “apparent Kd” value under setting [1] is 9.02 nM and the “apparent Kd” value under setting [2] is 9.66 nM.
For “UGUGCGUUGAUCUUCGAUCGUUGUACAUGAGGAUCACCCAUGUAGGAUAUUCUAAGACGCAGAUAGGAGAAGGACAUUGGUAUU”, the “apparent Kd” value reads like this: under setting [1], 10.6 nM; under setting [2], 19.4 nM.
The like results for “GCACUGGAUGUAGGAUAUCAGGACGAUAAGUCCUGAGAAGGACAUGAGGAUCACCCAUGUCUCAAGAAACCAGUGCAUAAUAUA” were, in that order, 13 nM and 15.9 nM.
Take “GUAUGUUAUGAGGAUAUCGGUGAACAUACACAUCGAGAAGGCAUGACAUGAGGAUCACCCAUGUCAAGGAUGAC”: the “apparent Kd” value under setting [1] stood at 27.4 nM and the “apparent Kd” value under setting [2] stood at 57.8 nM.
For “GCUAGUAUUGCAGGAUAUUGAGAAUAAUUAUUCCAAGAAGGGCAUAACAUGAGGAUCACCCAUGUAUUCCUUAGUGAUACUAGC” the same measures were 4.39 nM and 4.44 nM.
Take “UUUAUGUCAGGAUAUGAGUAGUAGAACAAUAGUACUACUACUCAGAAGGGACAUGAGGAUCACCCAUGUUCCUC”: the “apparent Kd” value runs as follows: under setting [1], 18.2 nM; under setting [2], 98.8 nM.
Take “UAUAUGUCAGGAUAUUAGUUGUGGACGAAUAAGACUUCUGCUGAGAAGGGACAUGAGGAUCACCCAUGUUCCUC”: the “apparent Kd” value is 15.8 nM under setting [1] and 19.4 nM under setting [2].
Turning to “UUGUUCUGAGGAUAUACAUGAGGAUCACCCAUGUGUUUCAGCUAGGAGACUAGCGAAUGUAGAAGGCUGUUCUC”, the “apparent Kd” value is, setting by setting: under setting [1], 15.4 nM; under setting [2], 15.8 nM.
For “AUUAUGUCAGGAUAUCAGUAGUAAAAAAAAAAAAUUACUACUGAGAAGGGACAUGAGGAUCACCCAUGUCAAAA” the same measures were 23 nM and 30.6 nM.
Consider “GCACAUGAUACAGGAUAUGUAUUGGUAUUUAUAUACAGUUAUAUAAUAUUUACAGAAGGGUAUACAUGAGGAUCACCCAUGUGC”, for which the “apparent Kd” value reads like this: under setting [1], 81.3 nM; under setting [2], 41.7 nM.
The like results for “UUCCGACAUGAGGAUCACCCAUGUAAGGAUAUGUAUCCUUCGGCCCGAACCAGAGGAAGCAGAAGGUACAGGGA” were, in that order, 31.3 nM and 20 nM.
Regarding “AAACGGGCAGGAUAUGCGUACUCACGGGAAAACUGAAUGGUACAUGAGGAUCACCCAUGUAGAAGGGCUUAAAA”, the “apparent Kd” value reads like this: under setting [1], 53.5 nM; under setting [2], 46.1 nM.
Take “UUACAUACAAAGGUACAUGAGGAUCACCCAUGUUUGUUGGGAAGAAGGGUAACAGUACUACAUAUAUAGGAUAUUUCACAAAUG”: the “apparent Kd” value reads like this: under setting [3], 106 nM; under setting [4], 73.4 nM.
As for “UUAUUAGCAGGAUAUAUCCGGGAUCACAUGAGGAUCACCCAUGUGACCGCUUGAGAUCCUAUAGAAGGGCUUUAUU”, the “apparent Kd” value reads like this: under setting [1], 30.6 nM; under setting [2], 56.3 nM.
On to “UUGAGUUAGCAGGAUAUGGGCAGCAGGAUGCUUCCAGAAGGGCUGACAUGAGGAUCACCCAUGUUCCCAUGCUU”, for which the “apparent Kd” value by setting is: under setting [1], 47.7 nM; under setting [2], 63.6 nM.
With “AGAUUAUGAGGAUAUCGAGUUUAGUACAUGAGGAUCACCCAUGUUAUCCAGGUCUCGUUUCGAGAAGGCAUGAUUC”, the “apparent Kd” value is, setting by setting: under setting [1], 33.5 nM; under setting [2], 30.9 nM.
With “AGACAGUGAGGAUAUGCAGUCGGUGUCACCUGAUGAGAAGAACAUGAGGAUCACCCAUGUAGAAGGCACAGGAA”, the “apparent Kd” value was found to be 39 nM under setting [1] and 229 nM under setting [2].
As to “CCUCGGAGUAAGGAUAUCAAUUUGUAGAUAGAUUGAGAAGGUACUACAUGAGGAUCACCCAUGUCCCGUCUCAA”, the “apparent Kd” value under setting [1] worked out at 14.7 nM and the “apparent Kd” value under setting [2] was 16.4 nM.
As to “CGGAUGUGAGGAUAUACAUGAGGAUCACCCAUGUGAGCCAGCUAGCUGACUGGCUCAUGUAGAAGGCACGUCUG”, the “apparent Kd” value under setting [1] stood at 50.3 nM and the “apparent Kd” value under setting [2] is 120 nM.
For the sequence “UUUGCAUUCCGAGGAUAUUCAUUUAAUGACUUCACAUGAGGAUCACCCAUGUGGCGAUUGCGCCGGGAGAAGGCGGUUUGCUUU”, the “apparent Kd” value worked out at 24.7 nM under setting [3] and 24 nM under setting [4].
In the case of “CUUGUGUUAGGAUAUGCGCCCUGAAGUGGCAGGGCCAGAGAGCAGAAGGGACAUGAGGAUCACCCAUGUGUGAC”, the “apparent Kd” value by setting is: under setting [1], 84.3 nM; under setting [2], 127 nM.
Regarding “CUUGUGUUAGGAUAUGCGCCCUGCAAAAGCAAGGCCAGAGAGCAGAAGGAACAUGAGGAUCACCCAUGUGUGAC”, the “apparent Kd” value amounted to 55.8 nM under setting [1] and 57.7 nM under setting [2].
In the case of “UAAACAUGAGGAUCACCCAUGUUAUGAUCGGUUGAUGAAAGUGAGGAUAUACUUAAUUUUAUGGAGUAGAAGGCACUGGGUUCU”, the “apparent Kd” value under setting [3] stood at 23.1 nM and the “apparent Kd” value under setting [4] was 28.6 nM.
Consider “CUAGAGGAUUAAGGAUAUGCAGAGAGAUCAUGCGCGUCGCGCACAUGAGGAUCACCCAUGUAAGAGCAGAAGGUAACUAUGAUC”, for which the “apparent Kd” value is 18.3 nM under setting [1] and 16.6 nM under setting [2].
“GAGUGACACCAGAAGGGCCAGGAAAGAACCCUGGUAGGAUAUGGAGCGCCCUCGUAACGACCGACAUGAGGAUCACCCAUGUCC”: the “apparent Kd” value reads like this: under setting [3], 193 nM; under setting [4], 34.7 nM.
For the sequence “CAGCGAUAGCUGAAUGGUACAUGGGAGGAUAUGGGUUACAUGAGGAUCACCCAUGUUAAAUAAUACUAGAAGGCCCAUGUACCU”, the “apparent Kd” value reads like this: under setting [3], 16.5 nM; under setting [4], 4.55 nM.
For the sequence “GCACAUGAUACAGGAUAUGUAUUGGAAUUUAUAAUGAGUUAUAUAAUAUUUACAGAAGGGUAUACAUGAGGAUCACCCAUGUGC”, the “apparent Kd” value reads like this: under setting [1], 30.7 nM; under setting [2], 23 nM.
As to “CUGAAGAGAGAAGGAUAUCACAGGAUGGAGAUCUCUGAAUAAACAUGAGGAUCACCCAUGUCCAGUGAGAAGGUCUCGGUUCCG”, the “apparent Kd” value by setting is: under setting [1], 186 nM; under setting [2], 195 nM.
For “UAGCAUUGCCUUUGGUAGUGCUUUACAUGAGGAUCACCCAUGUAGGAUAUGGUAGGCUUUGCUUACCAGAAGGACAUGAUAAUU” the same measures were 52.9 nM and 166 nM.

The values are drawn from the EternaBench riboswitch data.
